Assay results published in ChEMBL document CHEMBL5058577, “EUbOPEN Chemogenomics Library 2 (Multiplex)” (2022).

Test system: HEK-293T
Assay: Multiplex assay against HEK293T
Assay type: toxicity, cell-based
Conditions: human
Method in brief: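 Live cells were stained at seeding with Hoechst33342, BioTracker Green Microtubule Cytoskeleton Dye, MitoTracker Red and Annexin V Alexa Fluor 680, then imaged on a CQ1 microscope at 37°C and 5% CO2 after compound addition. CellPathfinder machine-learning gating split cells into Hoechst high-intensity objects or normal cells. Normal cells were split into healthy, pyknosed or fragmented nuclei, and pyknosed cells into mitotic or apoptotic. Tubulin, mitochondrial-mass and membrane-permeability phenotypes are per cents of healthy-nucleus cells.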

[1] = 12 h, 1 µM, compound concentration 1 uM, replicate 1
[2] = 12 h, 1 µM, compound concentration 1 uM, replicate 2
[3] = 12 h, 10 µM, compound concentration 10 uM, replicate 1
[4] = 12 h, 10 µM, compound concentration 10 uM, replicate 2
[5] = 24 h, 1 µM, compound concentration 1 uM, replicate 1
[6] = 24 h, 1 µM, compound concentration 1 uM, replicate 2
[7] = 24 h, 10 µM, compound concentration 10 uM, replicate 1
[8] = 24 h, 10 µM, compound concentration 10 uM, replicate 2
[9] = 48 h, 1 µM, compound concentration 1 uM, replicate 1
[10] = 48 h, 1 µM, compound concentration 1 uM, replicate 2
[11] = 48 h, 10 µM, compound concentration 10 uM, replicate 1
[12] = 48 h, 10 µM, compound concentration 10 uM, replicate 2

What does the source list for Cc1sc2c(c1C)C(c1ccc(Cl)cc1)=N[C@@H](CC(=O)NCCCCCCCCNC(=O)COc1cccc3c1C(=O)N(C1CCC(=O)NC1=O)C3=O)c1nnc(C)n1-2 (stereo not given in full)?
Population Apoptotic (%) [1]: 66%; Population Fragmented Nuclei (%) [1]: 5%; Population Healthy Nuclei (%) [1]: 55%; Population Hoechst High Intensity Objects (%) [1]: 9%; Population Membrane Permeable-Phenotype (%) [1]: 0%; Population Mitochondria Different-Phenotype (%) [1]: 73%; Population Mitotic Cells (%) [1]: 33%; Population Normal (%) [1]: 90%; Population Pyknosed Nuclei (%) [1]: 39%; Population Tubulin-Different-Phenotype (%) [1]: 49%; Total Cell Count [1]: 175; Population Apoptotic (%) [2]: 62%; Population Fragmented Nuclei (%) [2]: 6%; Population Healthy Nuclei (%) [2]: 69%; Population Hoechst High Intensity Objects (%) [2]: 30%; Population Mitochondria Different-Phenotype (%) [2]: 91%; Population Mitotic Cells (%) [2]: 37%; Population Normal (%) [2]: 69%; Population Pyknosed Nuclei (%) [2]: 24%; Population Tubulin-Different-Phenotype (%) [2]: 59%; Total Cell Count [2]: 205; Population Apoptotic (%) [3]: 60%; Population Fragmented Nuclei (%) [3]: 9%; Population Healthy Nuclei (%) [3]: 67%; Population Hoechst High Intensity Objects (%) [3]: 14%; Population Membrane Permeable-Phenotype (%) [3]: 0%; Population Mitochondria Different-Phenotype (%) [3]: 75%; Population Mitotic Cells (%) [3]: 39%; Population Normal (%) [3]: 85%; Population Pyknosed Nuclei (%) [3]: 23%; Population Tubulin-Different-Phenotype (%) [3]: 23%; Total Cell Count [3]: 363; Population Apoptotic (%) [4]: 53%; Population Fragmented Nuclei (%) [4]: 8%; Population Healthy Nuclei (%) [4]: 66%; Population Hoechst High Intensity Objects (%) [4]: 37%; Population Mitochondria Different-Phenotype (%) [4]: 87%; Population Mitotic Cells (%) [4]: 46%; Population Normal (%) [4]: 62%; Population Pyknosed Nuclei (%) [4]: 24%; Population Tubulin-Different-Phenotype (%) [4]: 39%; Total Cell Count [4]: 315; Population Apoptotic (%) [5]: 51%; Population Fragmented Nuclei (%) [5]: 7%; Population Healthy Nuclei (%) [5]: 61%; Population Hoechst High Intensity Objects (%) [5]: 6%; Population Membrane Permeable-Phenotype (%) [5]: 0%; Population Mitochondria Different-Phenotype (%) [5]: 58%; Population Mitotic Cells (%) [5]: 48%; Population Normal (%) [5]: 93%; Population Pyknosed Nuclei (%) [5]: 31%; Population Tubulin-Different-Phenotype (%) [5]: 22%; Total Cell Count [5]: 261; Population Apoptotic (%) [6]: 67%; Population Fragmented Nuclei (%) [6]: 6%; Population Healthy Nuclei (%) [6]: 70%; Population Hoechst High Intensity Objects (%) [6]: 30%; Population Mitochondria Different-Phenotype (%) [6]: 83%; Population Mitotic Cells (%) [6]: 32%; Population Normal (%) [6]: 69%; Population Pyknosed Nuclei (%) [6]: 23%; Population Tubulin-Different-Phenotype (%) [6]: 31%; Total Cell Count [6]: 231; Population Apoptotic (%) [7]: 52%; Population Fragmented Nuclei (%) [7]: 11%; Population Healthy Nuclei (%) [7]: 64%; Population Hoechst High Intensity Objects (%) [7]: 12%; Population Membrane Permeable-Phenotype (%) [7]: 0%; Population Mitochondria Different-Phenotype (%) [7]: 64%; Population Mitotic Cells (%) [7]: 47%; Population Normal (%) [7]: 87%; Population Pyknosed Nuclei (%) [7]: 24%; Population Tubulin-Different-Phenotype (%) [7]: 19%; Total Cell Count [7]: 397; Population Apoptotic (%) [8]: 57%; Population Fragmented Nuclei (%) [8]: 9%; Population Healthy Nuclei (%) [8]: 60%; Population Hoechst High Intensity Objects (%) [8]: 39%; Population Mitochondria Different-Phenotype (%) [8]: 86%; Population Mitotic Cells (%) [8]: 42%; Population Normal (%) [8]: 60%; Population Pyknosed Nuclei (%) [8]: 30%; Total Cell Count [8]: 346; Population Apoptotic (%) [9]: 55%; Population Fragmented Nuclei (%) [9]: 7%; Population Healthy Nuclei (%) [9]: 58%; Population Hoechst High Intensity Objects (%) [9]: 2%; Population Membrane Permeable-Phenotype (%) [9]: 0%; Population Mitochondria Different-Phenotype (%) [9]: 56%; Population Mitotic Cells (%) [9]: 44%; Population Normal (%) [9]: 97%; Population Pyknosed Nuclei (%) [9]: 33%; Population Tubulin-Different-Phenotype (%) [9]: 30%; Total Cell Count [9]: 284; Population Apoptotic (%) [10]: 67%; Population Fragmented Nuclei (%) [10]: 9%; Population Healthy Nuclei (%) [10]: 65%; Population Hoechst High Intensity Objects (%) [10]: 15%; Population Mitochondria Different-Phenotype (%) [10]: 78%; Population Mitotic Cells (%) [10]: 32%; Population Normal (%) [10]: 84%; Population Pyknosed Nuclei (%) [10]: 25%; Population Tubulin-Different-Phenotype (%) [10]: 42%; Total Cell Count [10]: 289; Population Apoptotic (%) [11]: 48%; Population Fragmented Nuclei (%) [11]: 9%; Population Healthy Nuclei (%) [11]: 55%; Population Hoechst High Intensity Objects (%) [11]: 14%; Population Membrane Permeable-Phenotype (%) [11]: 0%; Population Mitochondria Different-Phenotype (%) [11]: 51%; Population Mitotic Cells (%) [11]: 51%; Population Normal (%) [11]: 85%; Population Pyknosed Nuclei (%) [11]: 35%; Population Tubulin-Different-Phenotype (%) [11]: 17%; Total Cell Count [11]: 403; Population Apoptotic (%) [12]: 65%; Population Fragmented Nuclei (%) [12]: 15%; Population Healthy Nuclei (%) [12]: 52%; Population Hoechst High Intensity Objects (%) [12]: 31%; Population Mitochondria Different-Phenotype (%) [12]: 76%; Population Mitotic Cells (%) [12]: 34%; Population Normal (%) [12]: 69%; Population Pyknosed Nuclei (%) [12]: 31%; Population Tubulin-Different-Phenotype (%) [12]: 31%; Total Cell Count [12]: 300
